How the values were obtained:
[1] = target: T1, Serotonin 2 (5-HT2) receptor (Rattus norvegicus, UniProt P30994+P08909+P14842); assay: Ability to inhibit binding of titreated spiperone to the 5-hydroxytryptamine 2 receptor in rat brain frontal cortex membranes; type: cell membranes, Membrane
How it was run: (§1)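 5HT-2 binding in rat frontal cortex membranes with [3H]spiperone as radioligand. Tested at eleven concentrations between 0.1 and 10 000 nM, each in duplicate. IC50 is the concentration that halves specific binding, obtained by curve fitting.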

Rattus norvegicus [2] = assay: In vivo serum corticosterone concentration in male Wistar rats after injecting 0.3 mg/kg of compound subcutaneously; type: functional, organism-based; set-up: dose 0.3 mg/kg
How it was run: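 Serum corticosterone in male Wistar rats, measured spectrofluorometrically and reported per 100 mL of serum.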

[3] = target: Serotonin 1 (5-HT1) receptor (Rattus norvegicus, UniProt P28564+P30940+P19327+P28565); assay: Ability to inhibit binding of titreated serotonin to the 5-hydroxytryptamine 1 receptor in rat brain frontal cortex membranes; type: cell membranes, Membrane
Rattus norvegicus [4] = species: Rattus norvegicus; assay: Effect on 5HIAA (5-hydroxyindoleacetic acid) concentration in hypothalamus as an index of serotonin turnover in male Wistar rats expressed as percent of control; type: functional
How it was run: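 Hypothalamic 5-hydroxyindoleacetic acid in male Wistar rats, used as an index of serotonin turnover. Measured by liquid chromatography with electrochemical detection and expressed as percent of control.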

[5] = target: T1, Serotonin 2 (5-HT2) receptor; assay: Ability to inhibit binding of titreated spiperone to 5-hydroxytryptamine 2 receptor in rat brain frontal cortex membranes; type: cell membranes, Membrane; how it was run: as §1

SMILES	IC50 [1] [µM]	Concentration (Rattus norvegicus [2]) [µg 100ml-1]	IC50 [3] [nM]	5-HIAA level, % of control (Rattus norvegicus [4]) [%]	IC50 [5] [nM]
CN(C)C1Cc2c[nH]c3ccc(C(N)=O)c(c23)C1 (stereo unspecified)	5.44	9	390	99	
COc1ccc2[nH]cc3c2c1CC(N(C)C)C3 (stereo unspecified)	1.756	41	96	65	
CCCN(CCC)C1Cc2c[nH]c3ccc(OC)c(c23)C1 (stereo unspecified)	1.179	48	36	58	
CCCN(CCC)C1Cc2c[nH]c3ccc(C#N)c(c23)C1 (stereo unspecified)		47	90	90	390
CCCN(CCC)C1Cc2cccc3[nH]cc(c23)C1 (stereo unspecified)			141		723
CCCN(CCC)C1Cc2c[nH]c3ccc(Br)c(c23)C1 (stereo unspecified)		13	241	77	15444
CCCN(CCC)C1Cc2c[nH]c3ccc(C(N)=O)c(c23)C1 (stereo unspecified)	4.817	49	83	61	
